Experimental findings from ChEMBL document CHEMBL4038304, “Chiral Indolylarylsulfone Non-Nucleoside Reverse Transcriptase Inhibitors as New Potent and Broad Spectrum Anti-HIV-1 Agents” (J Med Chem, 2017) are described below.

pEC50, pIC50: −log10 of the molar value.

System in the first series: not listed separately
Put plainly: Cytotoxicity against human MT4 cells assessed as cell viability by MTT assay. It is filed as cell-based.
Conditions: not given
In outline: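 Uninfected MT-4 cells scored for viability by MTT. […] Values are means of two to three independent experiments, each run in triplicate.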
For orientation: Tetrazolium assays rely on reduction of a dye to a coloured formazan, in cell work by metabolically active cells.
Take `Cc1cc(C)cc(S(=O)(=O)c2c(C(=O)NCC(=O)NCc3ccncn3)[nH]c3ccc(Cl)cc23)c1`: the CC50 is > 48800 nM.

On to `Cc1cc(C)cc(S(=O)(=O)c2c(C(=O)NCc3cccc(N)c3)[nH]c3ccc(Cl)cc23)c1`, for which the CC50 is > 53400 nM.

As to `Cc1cc(C)cc(S(=O)(=O)c2c(C(=O)NCC(=O)NCc3ccco3)[nH]c3ccc(Cl)cc23)c1`, the CC50 is > 50000 nM.

A further series deals with Human immunodeficiency virus 1. In words: Antiviral activity against HIV1 NL4-3 infected in human […] cells assessed as protection against virus-induced cytopathic effect measured on day 5 post infection by MTT assay. The format is functional, cell-based. Particulars: Human immunodeficiency virus 1, NL4-3, 120 h. In outline:
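Values are means of two to three independent experiments, each run in triplicate. The lowest detectable concentration is reported where activity fell below the assay limit.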
Turning to `Cc1cc(C)cc(S(=O)(=O)c2c(C(=O)NCC(=O)NCc3ccncn3)[nH]c3ccc(Cl)cc23)c1`, the pEC50 was 9.22.

With `Cc1cc(C)cc(S(=O)(=O)c2c(C(=O)NCc3cccc(N)c3)[nH]c3ccc(Cl)cc23)c1`, the pEC50 was 9.15.

Consider `Cc1cc(C)cc(S(=O)(=O)c2c(C(=O)NCC(=O)NCc3ccco3)[nH]c3ccc(Cl)cc23)c1`, for which the pEC50 is 9.22.

System in another series: not listed separately
Put plainly: Selectivity index, ratio of CC50 for human MT4 cells to EC50 for HIV1 NL4-3 infected in human MT4 cells. The format is toxicity, cell-based. To be noted: read-out: Ratio CC50/EC50. In outline: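 SI computed as CC50/EC50, using the MTT-based CC50 in uninfected MT-4 cells and the MTT-based EC50 against HIV-1 NL4-3-induced cell death in MT-4 cells. Experiments were run in triplicate, two to three times.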
For the compound `Cc1cc(C)cc(S(=O)(=O)c2c(C(=O)NCC(=O)NCc3ccncn3)[nH]c3ccc(Cl)cc23)c1`, the selectivity ratio is > 81400.

With `Cc1cc(C)cc(S(=O)(=O)c2c(C(=O)NCc3cccc(N)c3)[nH]c3ccc(Cl)cc23)c1`, the selectivity ratio was > 76300.

For the compound `Cc1cc(C)cc(S(=O)(=O)c2c(C(=O)NCC(=O)NCc3ccco3)[nH]c3ccc(Cl)cc23)c1`, the selectivity ratio is > 83400.

The test system of another series is Human immunodeficiency virus 1. Put plainly: Antiviral activity against HIV1 harboring reverse transcriptase K103N mutant infected in human […] cells assessed as protection against virus-induced cytopathic effect measured on day 5 post infection by MTT assay. It is filed as functional, cell-based. To be noted: Human immunodeficiency virus 1, 120 h. (Protection from cytopathic effect is a common read-out in antiviral testing.)
Turning to `Cc1cc(C)cc(S(=O)(=O)c2c(C(=O)NCC(=O)NCc3ccncn3)[nH]c3ccc(Cl)cc23)c1`, the pEC50 is 7.71.

Turning to `Cc1cc(C)cc(S(=O)(=O)c2c(C(=O)NCc3cccc(N)c3)[nH]c3ccc(Cl)cc23)c1`, the pEC50 is 9.15.

For `Cc1cc(C)cc(S(=O)(=O)c2c(C(=O)NCC(=O)NCc3ccco3)[nH]c3ccc(Cl)cc23)c1`, the pEC50 is 7.22.

In the next series the test system is Human immunodeficiency virus 1. Put plainly: Antiviral activity against HIV1 harboring reverse transcriptase Y181C mutant infected in human […] cells assessed as protection against virus-induced cytopathic effect measured on day 5 post infection by MTT assay. It is filed as functional, cell-based. To be noted: Human immunodeficiency virus 1, 120 h.
Consider `Cc1cc(C)cc(S(=O)(=O)c2c(C(=O)NCC(=O)NCc3ccncn3)[nH]c3ccc(Cl)cc23)c1`, for which the pEC50 is 9.22.

In the case of `Cc1cc(C)cc(S(=O)(=O)c2c(C(=O)NCc3cccc(N)c3)[nH]c3ccc(Cl)cc23)c1`, the pEC50 was 9.15.

Turning to `Cc1cc(C)cc(S(=O)(=O)c2c(C(=O)NCC(=O)NCc3ccco3)[nH]c3ccc(Cl)cc23)c1`, the pEC50 is > 9.22.

In another series the test system is Human immunodeficiency virus 1. In words: Antiviral activity against HIV1 harboring reverse transcriptase Y188L mutant infected in human […] cells assessed as protection against virus-induced cytopathic effect measured on day 5 post infection by MTT assay. It is filed as functional, cell-based. Particulars: Human immunodeficiency virus 1, 120 h.
Turning to `Cc1cc(C)cc(S(=O)(=O)c2c(C(=O)NCC(=O)NCc3ccncn3)[nH]c3ccc(Cl)cc23)c1`, the pEC50 was 6.35.

On to `Cc1cc(C)cc(S(=O)(=O)c2c(C(=O)NCc3cccc(N)c3)[nH]c3ccc(Cl)cc23)c1`, for which the pEC50 was 7.62.

Regarding `Cc1cc(C)cc(S(=O)(=O)c2c(C(=O)NCC(=O)NCc3ccco3)[nH]c3ccc(Cl)cc23)c1`, the pEC50 is 5.95.

For a further series, the system named is Human immunodeficiency virus 1. Put plainly: Antiviral activity against HIV1 harboring reverse transcriptase K103N /[…] double mutant infected in human […] cells assessed as protection against virus-induced cytopathic effect measured on day 5 post infection by MTT assay. The format is functional, cell-based. Particulars: Human immunodeficiency virus 1, 120 h.
For `Cc1cc(C)cc(S(=O)(=O)c2c(C(=O)NCC(=O)NCc3ccncn3)[nH]c3ccc(Cl)cc23)c1`, the pEC50 is 5.64.

For the compound `Cc1cc(C)cc(S(=O)(=O)c2c(C(=O)NCc3cccc(N)c3)[nH]c3ccc(Cl)cc23)c1`, the pEC50 is 7.07.

On to `Cc1cc(C)cc(S(=O)(=O)c2c(C(=O)NCC(=O)NCc3ccco3)[nH]c3ccc(Cl)cc23)c1`, for which the pEC50 was 4.73.

A further series relates to Human immunodeficiency virus 1. In words: Ratio of EC50 for HIV-1 harboring reverse transcriptase K103N mutant infected in human MT4 cells to EC50 for HIV1 NL4-3 infected in human MT4 cells. The format is functional.
Conditions: not given
In outline:
(§1)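 Fold change calculated as EC50 against the stated resistant mutant HIV-1 strain divided by EC50 against wild-type NL4-3. Both EC50s come from MTT read-out of virus-induced death in MT-4 cells, mean of two to three independent experiments each in triplicate.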
As for `Cc1cc(C)cc(S(=O)(=O)c2c(C(=O)NCC(=O)NCc3ccncn3)[nH]c3ccc(Cl)cc23)c1`, the “Ratio EC50” value is given as 33.

Turning to `Cc1cc(C)cc(S(=O)(=O)c2c(C(=O)NCc3cccc(N)c3)[nH]c3ccc(Cl)cc23)c1`, the “Ratio EC50” value was determined as 1.

On to `Cc1cc(C)cc(S(=O)(=O)c2c(C(=O)NCC(=O)NCc3ccco3)[nH]c3ccc(Cl)cc23)c1`, for which the “Ratio EC50” value is on record as >86.

A further series relates to Human immunodeficiency virus 1. In words: Ratio of EC50 for HIV-1 harboring reverse transcriptase Y181C mutant infected in human MT4 cells to EC50 for HIV1 NL4-3 infected in human MT4 cells. The format is functional.
Conditions: not given
The essentials:
as §1
Take `Cc1cc(C)cc(S(=O)(=O)c2c(C(=O)NCC(=O)NCc3ccncn3)[nH]c3ccc(Cl)cc23)c1`: the “Ratio EC50” value stood at 1.

For the compound `Cc1cc(C)cc(S(=O)(=O)c2c(C(=O)NCc3cccc(N)c3)[nH]c3ccc(Cl)cc23)c1`, the “Ratio EC50” value is 1.

A further series relates to Human immunodeficiency virus 1. Put plainly: Ratio of EC50 for HIV-1 harboring reverse transcriptase Y188L mutant infected in human MT4 cells to EC50 for HIV1 NL4-3 infected in human MT4 cells. The format is functional.
Conditions: not given
In outline:
as §1
On to `Cc1cc(C)cc(S(=O)(=O)c2c(C(=O)NCC(=O)NCc3ccncn3)[nH]c3ccc(Cl)cc23)c1`, for which the “Ratio EC50” value is given as >743.

Take `Cc1cc(C)cc(S(=O)(=O)c2c(C(=O)NCc3cccc(N)c3)[nH]c3ccc(Cl)cc23)c1`: the “Ratio EC50” value is recorded as 34.

Regarding `Cc1cc(C)cc(S(=O)(=O)c2c(C(=O)NCC(=O)NCc3ccco3)[nH]c3ccc(Cl)cc23)c1`, the “Ratio EC50” value is recorded as >1600.

The next series deals with Human immunodeficiency virus 1. In words: Ratio of EC50 for HIV-1 harboring reverse transcriptase K103N/[…] double mutant infected in human MT4 cells to EC50 for HIV1 NL4-3 infected in human MT4 cells. The format is functional.
Conditions: not given
The essentials: as §1
For the compound `Cc1cc(C)cc(S(=O)(=O)c2c(C(=O)NCC(=O)NCc3ccncn3)[nH]c3ccc(Cl)cc23)c1`, the “Ratio EC50” value is listed as >3842.

For the compound `Cc1cc(C)cc(S(=O)(=O)c2c(C(=O)NCc3cccc(N)c3)[nH]c3ccc(Cl)cc23)c1`, the “Ratio EC50” value came to 123.

As to `Cc1cc(C)cc(S(=O)(=O)c2c(C(=O)NCC(=O)NCc3ccco3)[nH]c3ccc(Cl)cc23)c1`, the “Ratio EC50” value was >26477.

The next series has as its target Human immunodeficiency virus type 1 reverse transcriptase (Human immunodeficiency virus 1, UniProt Q72547). Put plainly: Inhibition of HIV1 NL4-3 reverse transcriptase His-tagged p66/p51 associated RNA dependent DNA polymerase activity expressed in Escherichia coli assessed as reduction in [3H]dTTP incorporation using poly(rA)/oligo(dT) as template/primer by scintillation counting analysis.
Conditions: not given
For the compound `Cc1cc(C)cc(S(=O)(=O)c2c(C(=O)NCC(=O)NCc3ccncn3)[nH]c3ccc(Cl)cc23)c1`, the pIC50 was 6.69.

Turning to `Cc1cc(C)cc(S(=O)(=O)c2c(C(=O)NCc3cccc(N)c3)[nH]c3ccc(Cl)cc23)c1`, the pIC50 is 7.39.

As for `Cc1cc(C)cc(S(=O)(=O)c2c(C(=O)NCC(=O)NCc3ccco3)[nH]c3ccc(Cl)cc23)c1`, the pIC50 was 6.84.

In the next series the target is Human immunodeficiency virus type 1 reverse transcriptase (Human immunodeficiency virus 1, UniProt Q72547, K103N). In words: Inhibition of HIV1 reverse transcriptase p66 K103N mutant associated RNA dependent DNA polymerase activity expressed in Escherichia coli assessed as reduction in [3H]dTTP incorporation using poly(rA)/oligo(dT) as template/primer by scintillation counting analysis.
Conditions: not given
`Cc1cc(C)cc(S(=O)(=O)c2c(C(=O)NCC(=O)NCc3ccncn3)[nH]c3ccc(Cl)cc23)c1`: the pIC50 is 6.26.

Turning to `Cc1cc(C)cc(S(=O)(=O)c2c(C(=O)NCc3cccc(N)c3)[nH]c3ccc(Cl)cc23)c1`, the pIC50 was 7.18.

In the case of `Cc1cc(C)cc(S(=O)(=O)c2c(C(=O)NCC(=O)NCc3ccco3)[nH]c3ccc(Cl)cc23)c1`, the pIC50 is 6.27.

Another series addresses Human immunodeficiency virus type 1 reverse transcriptase (Human immunodeficiency virus 1, UniProt Q72547, Y181I). Put plainly: Inhibition of HIV1 reverse transcriptase p66 Y181I mutant associated RNA dependent DNA polymerase activity expressed in Escherichia coli assessed as reduction in [3H]dTTP incorporation using poly(rA)/oligo(dT) as template/primer by scintillation counting analysis.
Conditions: not given
For the compound `Cc1cc(C)cc(S(=O)(=O)c2c(C(=O)NCC(=O)NCc3ccncn3)[nH]c3ccc(Cl)cc23)c1`, the pIC50 is 6.28.

For `Cc1cc(C)cc(S(=O)(=O)c2c(C(=O)NCc3cccc(N)c3)[nH]c3ccc(Cl)cc23)c1`, the pIC50 is 7.19.

`Cc1cc(C)cc(S(=O)(=O)c2c(C(=O)NCC(=O)NCc3ccco3)[nH]c3ccc(Cl)cc23)c1`: the pIC50 is 6.34.

System in a further series: not listed separately
In words: Inhibition of HIV1 reverse transcriptase p66 K103N/[…] double mutant associated RNA dependent DNA polymerase activity expressed in Escherichia coli assessed as reduction in [3H]dTTP incorporation using poly(rA)/oligo(dT) as template/primer by scintillation counting analysis. Details: species or system Human immunodeficiency virus 1.
Conditions: not given
Turning to `Cc1cc(C)cc(S(=O)(=O)c2c(C(=O)NCC(=O)NCc3ccncn3)[nH]c3ccc(Cl)cc23)c1`, the pIC50 is 6.08.

For the compound `Cc1cc(C)cc(S(=O)(=O)c2c(C(=O)NCc3cccc(N)c3)[nH]c3ccc(Cl)cc23)c1`, the pIC50 is 7.46.

For `Cc1cc(C)cc(S(=O)(=O)c2c(C(=O)NCC(=O)NCc3ccco3)[nH]c3ccc(Cl)cc23)c1`, the pIC50 was 6.23.

A word on the CC50: it is the concentration at which the toxic effect on the cells reaches its halfway point. The term pEC50 denotes −log10 of the EC50, conventionally taken in molar units. Broadly, the pIC50 is −log10 of the IC50, conventionally taken in molar units.
